Experimental data from ChEMBL document CHEMBL1126990, “Design and synthesis of 18F-labeled neurotoxic analogs of MPTP” (J Med Chem, 1993).

Tests used:
Type in all cases: ADME
Rattus norvegicus = species: Rattus norvegicus; test: Maximal rate (Vmax) for oxidation by rat liver MAO (results are means of number of separate experiments, n=5)
Procedure, shortened: (§1)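 Rat liver MAO (crude P2 mitochondrial fraction from adult male Wistar rats, in pH 7.4 phosphate buffer) incubated with substrate at 30 μM to 5 mM; colorimetric detection of H2O2 formed. Blanks contained 0.1 mM pargyline. Vmax and Km from linear regression of Lineweaver-Burk plots; means ± SE of n separate experiments; ANOVA with post-hoc Scheffe test.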

[1] = separate experiments, n=5); procedure, shortened: as §1
[2] = Ratio between Vmax and Km; procedure, shortened: as §1

With `CN1CC=C(c2ccccc2)CC1` the Vmax (Rattus norvegicus) was 218 nM hr-1 (mg of protein)-1, the Km [1] was 90 µM and the Ratio [2] was 2.42.
